Measured values as given in ChEMBL document CHEMBL1150832, “Phenylnaphthalene compounds from the subterranean part of Vitex rotundifolia and their antibacterial activity against methicillin-resistant Staphylococcus aureus” (2001).
≈ marks a conversion by molar mass, not a printed value. Calls of active or inactive are those of the source. No cut-off for these calls is given here.

Assays:
Staphylococcus aureus [1] = assay: Antimicrobial activity against methicillin-resistant Staphylococcus aureus 0018 after 20 hrs by serial twofold dilution method; assay type: functional; conditions: Staphylococcus aureus, 0018, 20 h
Summary of the method: (§1)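 Agar dilution MIC on Mueller-Hinton agar, following the Japanese Society for Antimicrobial Chemotherapy (1981) method. MRSA clinical isolates from Tokushima University Hospital were grown on Mueller-Hinton agar at 37 °C for 24 h, then resuspended in Mueller-Hinton broth. Suspensions of 1 × 10^6 CFU/mL were spotted with a replicating device. Plates were read after 20 h at 37 °C.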

Staphylococcus aureus [2] = assay: Antimicrobial activity against methicillin-resistant Staphylococcus aureus 0005 at 100 ug after 20 hrs by agar plate diffusion assay; assay type: functional, organism-based
Summary of the method: (§2)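 Disk diffusion against MRSA clinical isolates from Tokushima University Hospital. Cells were grown on Mueller-Hinton agar at 37 °C for 24 h, resuspended in Mueller-Hinton broth, and diluted to 10^5 CFU/mL to seed Mueller-Hinton agar plates. 6 mm disks loaded with 100 µg compound were incubated 20 h at 37 °C. Inhibition zones over 10 mm in diameter were scored positive.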

Staphylococcus aureus [3] = assay: Antimicrobial activity against methicillin-resistant Staphylococcus aureus 0022 after 20 hrs by serial twofold dilution method; assay type: functional; conditions: Staphylococcus aureus, 0022, 20 h; summary of the method: as §1
Staphylococcus aureus [4] = assay: Antimicrobial activity against methicillin-resistant Staphylococcus aureus 0002 after 20 hrs by serial twofold dilution method; assay type: functional; conditions: Staphylococcus aureus, 0002, 20 h; summary of the method: as §1
Staphylococcus aureus [5] = assay: Antimicrobial activity against methicillin-resistant Staphylococcus aureus 0013 after 20 hrs by serial twofold dilution method; assay type: functional; conditions: Staphylococcus aureus, 0013, 20 h; summary of the method: as §1
Staphylococcus aureus [6] = assay: Antimicrobial activity against methicillin-resistant Staphylococcus aureus 0001 at 100 ug after 20 hrs by agar plate diffusion assay; assay type: functional, organism-based; summary of the method: as §2
Staphylococcus aureus [7] = assay: Antimicrobial activity against methicillin-resistant Staphylococcus aureus 0004 at 100 ug after 20 hrs by agar plate diffusion assay; assay type: functional, organism-based; summary of the method: as §2
Staphylococcus aureus [8] = assay: Antimicrobial activity against methicillin-sensitive Staphylococcus aureus ATCC 6538 at 100 ug after 20 hrs by agar plate diffusion assay; assay type: functional, organism-based
Summary of the method: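 Agar disk diffusion. Cells were grown on Mueller-Hinton agar at 37 °C for 24 h, resuspended in Mueller-Hinton broth to 108 CFU/mL and incubated again. They were then diluted to 105 CFU/mL and used to inoculate Mueller-Hinton agar plates. 6 mm disks loaded with 100 µg compound were placed on the plates and incubated 20 h at 37 °C. Inhibition zones >10 mm were scored positive.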

Staphylococcus aureus [9] = assay: Antimicrobial activity against methicillin-resistant Staphylococcus aureus 0006 after 20 hrs by serial twofold dilution method; assay type: functional; conditions: Staphylococcus aureus, 0006, 20 h; summary of the method: as §1
Staphylococcus aureus [10] = assay: Antimicrobial activity against methicillin-resistant Staphylococcus aureus 0016 at 100 ug after 20 hrs by agar plate diffusion assay; assay type: functional, organism-based; summary of the method: as §2
Staphylococcus aureus [11] = assay: Antimicrobial activity against methicillin-resistant Staphylococcus aureus 0016 after 20 hrs by serial twofold dilution method; assay type: functional; conditions: Staphylococcus aureus, 0016, 20 h; summary of the method: as §1
Staphylococcus aureus [12] = assay: Antimicrobial activity against methicillin-resistant Staphylococcus aureus 0012 at 100 ug after 20 hrs by agar plate diffusion assay; assay type: functional, organism-based; summary of the method: as §2
Staphylococcus aureus [13] = assay: Antimicrobial activity against methicillin-resistant Staphylococcus aureus 0020 after 20 hrs by serial twofold dilution method; assay type: functional; conditions: Staphylococcus aureus, 0020, 20 h; summary of the method: as §1
Staphylococcus aureus [14] = assay: Antimicrobial activity against methicillin-resistant Staphylococcus aureus 0008 after 20 hrs by serial twofold dilution method; assay type: functional; conditions: Staphylococcus aureus, 0008, 20 h; summary of the method: as §1
Staphylococcus aureus [15] = assay: Antimicrobial activity against methicillin-resistant Staphylococcus aureus 0005 after 20 hrs by serial twofold dilution method; assay type: functional; conditions: Staphylococcus aureus, 0005, 20 h; summary of the method: as §1
Staphylococcus aureus [16] = assay: Antimicrobial activity against methicillin-resistant Staphylococcus aureus 0009 after 20 hrs by serial twofold dilution method; assay type: functional; conditions: Staphylococcus aureus, 0009, 20 h; summary of the method: as §1
Staphylococcus aureus [17] = assay: Antimicrobial activity against methicillin-resistant Staphylococcus aureus 0006 at 100 ug after 20 hrs by agar plate diffusion assay; assay type: functional, organism-based; summary of the method: as §2
Staphylococcus aureus [18] = assay: Antimicrobial activity against methicillin-resistant Staphylococcus aureus 0019 after 20 hrs by serial twofold dilution method; assay type: functional; conditions: Staphylococcus aureus, 0019, 20 h; summary of the method: as §1
Staphylococcus aureus [19] = assay: Antimicrobial activity against methicillin-resistant Staphylococcus aureus 0004 after 20 hrs by serial twofold dilution method; assay type: functional; conditions: Staphylococcus aureus, 0004, 20 h; summary of the method: as §1
Staphylococcus aureus [20] = assay: Antimicrobial activity against methicillin-resistant Staphylococcus aureus 0002 at 100 ug after 20 hrs by agar plate diffusion assay; assay type: functional, organism-based; summary of the method: as §2
Staphylococcus aureus [21] = assay: Antimicrobial activity against methicillin-resistant Staphylococcus aureus 0007 at 100 ug after 20 hrs by agar plate diffusion assay; assay type: functional, organism-based; summary of the method: as §2
Staphylococcus aureus [22] = assay: Antimicrobial activity against methicillin-resistant Staphylococcus aureus 0017 at 100 ug after 20 hrs by agar plate diffusion assay; assay type: functional, organism-based; summary of the method: as §2
Staphylococcus aureus [23] = assay: Antimicrobial activity against methicillin-resistant Staphylococcus aureus 0008 at 100 ug after 20 hrs by agar plate diffusion assay; assay type: functional, organism-based; summary of the method: as §2
Staphylococcus aureus [24] = assay: Antimicrobial activity against methicillin-resistant Staphylococcus aureus 0020 at 100 ug after 20 hrs by agar plate diffusion assay; assay type: functional, organism-based; summary of the method: as §2
Staphylococcus aureus [25] = assay: Antimicrobial activity against methicillin-resistant Staphylococcus aureus 0021 at 100 ug after 20 hrs by agar plate diffusion assay; assay type: functional, organism-based; summary of the method: as §2
Staphylococcus aureus [26] = assay: Antimicrobial activity against methicillin-resistant Staphylococcus aureus 0013 at 100 ug after 20 hrs by agar plate diffusion assay; assay type: functional, organism-based; summary of the method: as §2
Staphylococcus aureus [27] = assay: Antimicrobial activity against methicillin-resistant Staphylococcus aureus 0021 after 20 hrs by serial twofold dilution method; assay type: functional; conditions: Staphylococcus aureus, 0021, 20 h; summary of the method: as §1
Staphylococcus aureus [28] = assay: Antimicrobial activity against methicillin-resistant Staphylococcus aureus 0003 at 100 ug after 20 hrs by agar plate diffusion assay; assay type: functional, organism-based; summary of the method: as §2
Staphylococcus aureus [29] = assay: Antimicrobial activity against methicillin-resistant Staphylococcus aureus 0022 at 100 ug after 20 hrs by agar plate diffusion assay; assay type: functional, organism-based; summary of the method: as §2
Staphylococcus aureus [30] = assay: Antimicrobial activity against methicillin-resistant Staphylococcus aureus 0009 at 100 ug after 20 hrs by agar plate diffusion assay; assay type: functional, organism-based; summary of the method: as §2
Staphylococcus aureus [31] = assay: Antimicrobial activity against methicillin-resistant Staphylococcus aureus 0007 after 20 hrs by serial twofold dilution method; assay type: functional; conditions: Staphylococcus aureus, 0007, 20 h; summary of the method: as §1
Staphylococcus aureus [32] = assay: Antimicrobial activity against methicillin-resistant Staphylococcus aureus 0019 at 100 ug after 20 hrs by agar plate diffusion assay; assay type: functional, organism-based; summary of the method: as §2
Staphylococcus aureus [33] = assay: Antimicrobial activity against methicillin-resistant Staphylococcus aureus 0017 after 20 hrs by serial twofold dilution method; assay type: functional; conditions: Staphylococcus aureus, 0017, 20 h; summary of the method: as §1
Staphylococcus aureus [34] = assay: Antimicrobial activity against methicillin-resistant Staphylococcus aureus 0018 at 100 ug after 20 hrs by agar plate diffusion assay; assay type: functional, organism-based; summary of the method: as §2
Staphylococcus aureus [35] = assay: Antimicrobial activity against methicillin-resistant Staphylococcus aureus 0003 after 20 hrs by serial twofold dilution method; assay type: functional; conditions: Staphylococcus aureus, 0003, 20 h; summary of the method: as §1
Staphylococcus aureus [36] = assay: Antimicrobial activity against methicillin-resistant Staphylococcus aureus 0012 after 20 hrs by serial twofold dilution method; assay type: functional; conditions: Staphylococcus aureus, 0012, 20 h; summary of the method: as §1
Staphylococcus aureus [37] = assay: Antimicrobial activity against methicillin-resistant Staphylococcus aureus 0001 after 20 hrs by serial twofold dilution method; assay type: functional; conditions: Staphylococcus aureus, 0001, 20 h; summary of the method: as §1

SMILES	MIC (Staphylococcus aureus [1])	Activity (Staphylococcus aureus [2])	MIC (Staphylococcus aureus [3])	MIC (Staphylococcus aureus [4])	MIC (Staphylococcus aureus [5])	Activity (Staphylococcus aureus [8])	MIC (Staphylococcus aureus [9])	MIC (Staphylococcus aureus [11])	MIC (Staphylococcus aureus [13])	MIC (Staphylococcus aureus [14])	MIC (Staphylococcus aureus [15])	MIC (Staphylococcus aureus [16])	MIC (Staphylococcus aureus [18])	MIC (Staphylococcus aureus [19])	MIC (Staphylococcus aureus [27])	MIC (Staphylococcus aureus [31])	MIC (Staphylococcus aureus [33])	MIC (Staphylococcus aureus [35])	MIC (Staphylococcus aureus [36])	MIC (Staphylococcus aureus [37])	further results
COc1cc2c(cc1OC)-c1c(c(C=O)cc3ccc(O)c(OC)c13)C2=O [VITROFOLAL D]	> 64 µg/mL	Active	> 64 µg/mL	16 µg/mL (≈ 43.9 µM)	> 64 µg/mL	inactive	16 µg/mL (≈ 43.9 µM)	16 µg/mL (≈ 43.9 µM)	16 µg/mL (≈ 43.9 µM)	16 µg/mL (≈ 43.9 µM)	16 µg/mL (≈ 43.9 µM)	> 64 µg/mL	> 64 µg/mL	> 64 µg/mL	> 64 µg/mL	16 µg/mL (≈ 43.9 µM)	> 64 µg/mL	32 µg/mL (≈ 87.8 µM)	> 64 µg/mL	> 64 µg/mL	Activity (Staphylococcus aureus [6]): Active; Activity (Staphylococcus aureus [7]): Active; Activity (Staphylococcus aureus [10]): Active; Activity (Staphylococcus aureus [12]): Active; Activity (Staphylococcus aureus [17]): Active; Activity (Staphylococcus aureus [20]): Active; Activity (Staphylococcus aureus [21]): Active; Activity (Staphylococcus aureus [22]): Active; Activity (Staphylococcus aureus [23]): Active; Activity (Staphylococcus aureus [24]): Active; Activity (Staphylococcus aureus [25]): Active; Activity (Staphylococcus aureus [26]): Active; Activity (Staphylococcus aureus [28]): Active; Activity (Staphylococcus aureus [29]): Active; Activity (Staphylococcus aureus [30]): Active; Activity (Staphylococcus aureus [32]): Active; Activity (Staphylococcus aureus [34]): Active
COc1cc(-c2c(O)c(C=O)cc3cc(OC)c(O)cc23)ccc1O						inactive															
COc1cc(-c2cc(C=O)cc3cc(OC)c(O)cc23)ccc1O [VITROFOLAL E]	> 64 µg/mL		> 64 µg/mL	> 64 µg/mL	> 64 µg/mL	inactive	> 64 µg/mL	> 64 µg/mL	64 µg/mL (≈ 197 µM)	> 64 µg/mL	> 64 µg/mL	> 64 µg/mL	> 64 µg/mL	> 64 µg/mL	> 64 µg/mL	> 64 µg/mL	> 64 µg/mL	> 64 µg/mL	> 64 µg/mL	> 64 µg/mL	
COc1cc(-c2c3c(cc4cc(OC)c(O)cc24)C(=O)OC3)ccc1O [DETETRAHYDROCONIDENDRIN]	> 64 µg/mL	Active	> 64 µg/mL	8 µg/mL (≈ 22.7 µM)	> 64 µg/mL	inactive	8 µg/mL (≈ 22.7 µM)	16 µg/mL (≈ 45.4 µM)	4 µg/mL (≈ 11.4 µM)	8 µg/mL (≈ 22.7 µM)	8 µg/mL (≈ 22.7 µM)	> 64 µg/mL	> 64 µg/mL	> 64 µg/mL	> 64 µg/mL	16 µg/mL (≈ 45.4 µM)	> 64 µg/mL	8 µg/mL (≈ 22.7 µM)	> 64 µg/mL	> 64 µg/mL	Activity (Staphylococcus aureus [6]): Active; Activity (Staphylococcus aureus [7]): Active; Activity (Staphylococcus aureus [10]): Active; Activity (Staphylococcus aureus [12]): Active; Activity (Staphylococcus aureus [17]): Active; Activity (Staphylococcus aureus [20]): Active; Activity (Staphylococcus aureus [21]): Active; Activity (Staphylococcus aureus [22]): Active; Activity (Staphylococcus aureus [23]): Active; Activity (Staphylococcus aureus [24]): Active; Activity (Staphylococcus aureus [25]): Active; Activity (Staphylococcus aureus [26]): Active; Activity (Staphylococcus aureus [28]): Active; Activity (Staphylococcus aureus [29]): Active; Activity (Staphylococcus aureus [30]): Active; Activity (Staphylococcus aureus [32]): Active; Activity (Staphylococcus aureus [34]): Active
COc1cc2cc3c(c(-c4ccc(OC)c(OC)c4)c2cc1O)COC3=O						inactive															
